Reference: ChEMBL document CHEMBL1130129, “Immunologically specific activation of a cephalosporin derivative of mitomycin C by monoclonal antibody beta-lactamase conjugates” (J Med Chem, 1997)

Key:
[1] = substrate: CO[C@@]12[C@H](COC(N)=O)C3=C(C(=O)C(C)=C(NCC4=C(C(=O)O)N5C(=O)[C@@H](NC(=O)Cc6ccccc6)[C@H]5SC4)C3=O)N1C[C@@H]1N[C@@H]12; assay: (§1) Determination of kinetic constant (Km) for hydrolysis by beta-lactamase from Enterobacter cloacae 99
Outline: (§2)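 Purified E. cloacae β-lactamase (0.1 µg/mL) added to prodrug in PBS pH 7.2 containing 12.5 µg/mL bovine serum albumin, 23 °C; β-lactam hydrolysis followed by loss of absorbance at 260 nm. Initial velocities taken from linear portions of absorbance-time plots and used to derive kinetic constants.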

[2] = substrate: O=C(O)CCCC(=O)N[C@@H]1C(=O)N2C(C(=O)O)=C(COC(=O)Nc3ccc(N(CCCl)CCCl)cc3)CS[C@H]12; assay: as §1; outline: as §2
[3] = substrate: O=C(Cc1ccccc1)N[C@@H]1C(=O)N2C(C(=O)O)=C(COC(=O)Nc3ccc(N(CCCl)CCCl)cc3)CS[C@H]12; assay: as §1; outline: as §2
[4] = substrate: CO[C@@]12[C@H](COC(N)=O)C3=C(C(=O)C(C)=C(NCC4=C(C(=O)O)N5C(=O)[C@@H](NC(=O)CCCC(=O)O)[C@H]5SC4)C3=O)N1C[C@@H]1N[C@@H]12; assay: as §1; outline: as §2

B1: Beta-lactamase (Enterobacter cloacae), P05364 (protein)
chain: MMRKSLCCALLLGISCSALATPVSEKQLAEVVANTITPLMKAQSVPGMAVAVIYQGKPHYYTFGKADIAANKPVTPQTLFELGSISKTFTGVLGGDAIARGEISLDDAVTRYWPQLTGKQWQGIRMLDLATYTAGGLPLQVPDEVTDNASLLRFYQNWQPQWKPGTTRLYANASIGLFGALAVKPSGMPYEQAMTTRVLKPLKLDHTWINVPKAEEAHYAWGYRDGKAVRVSPGMLDAQAYGVKTNVQDMANWVMANMAPENVADASLKQGIALAQSRYWRIGSMYQGLGWEMLNWPVEANTVVEGSDSKVALAPLPVAEVNPPAPPVKASWVHKTGSTGGFGSYVAFIPEKQIGIVMLANTSYPNPARVEAAYHILEALQ
B1 was tested, and the Km [1] was 48.9 µM, the Km [2] was 43.2 µM and the Km [3] was 7 µM. For the same protein, the Km [4] was 119 µM.
